NR2E3 ag-1: human photoreceptor-specific nuclear receptor agonism | AID 602229 | 0.35% of 360,000 active | inhibition of corepressor binding, % at 3.98 µM | CHO-S Gal4-NCOR/VP16-NR2E3 two-hybrid, luciferase | Q9Y5X4;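 active = inhibition above the mean of all tested compounds plus 3 SD, cut at about 70% in these data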;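 note: higher means lower luciferase signal from less NR2E3 corepressor binding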
DAX1 inh-1: DAX1 (NR0B1) inhibition, primary screen. AID 652010. 1.1% of 370,000 active. HEK293T StAR-luciferase reporter, SF-1/DAX-1 repression relief. inhibition, % at 6.8 µM;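 active = inhibition above the mean over all tested compounds plus 3 SD, cut at about 3.6% in these data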;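 note: higher inhibition means more luminescence from relief of DAX-1 repression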
GASC-1 inh: blocks human GASC-1 demethylase activity; Q9H3R0; GST-JMJD2C(1-420) H3K9me3 demethylation, DELFIA europium; inhibition, % at 2.35 µM; 0.069% of 330,000 active; AID 2099;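 active = more than half of a compound's replicate wells show inhibition beyond 50%, single wells judged on their own value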;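 note: signal counts dimethyl H3K9 product captured on neutravidin plate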
Target sequence (Q9H3R0 1-420 limits assumed): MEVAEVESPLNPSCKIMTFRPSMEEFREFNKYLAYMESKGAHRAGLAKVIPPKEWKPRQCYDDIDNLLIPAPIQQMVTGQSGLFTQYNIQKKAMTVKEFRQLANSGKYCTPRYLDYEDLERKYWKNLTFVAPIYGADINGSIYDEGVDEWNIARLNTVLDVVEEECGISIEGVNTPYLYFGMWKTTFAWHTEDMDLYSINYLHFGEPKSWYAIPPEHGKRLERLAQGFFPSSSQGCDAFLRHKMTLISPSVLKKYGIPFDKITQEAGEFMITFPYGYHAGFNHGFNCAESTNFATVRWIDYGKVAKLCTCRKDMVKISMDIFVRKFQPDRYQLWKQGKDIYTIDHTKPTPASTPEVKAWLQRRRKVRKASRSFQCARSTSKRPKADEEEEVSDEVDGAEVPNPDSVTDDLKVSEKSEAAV
SMARCA2 activ: increases SMARCA2 function in MMTV reporter cells. MG213 cells, MMTV-luciferase reporter, dexamethasone, overnight. AID 652017. activation, % at 9.1 µM. 1% of 370,000 active; in the data active = activation above about 7.8%
DAX1 inh-2: inhibits human nuclear receptor DAX1. HEK293 Gal4-DAX1 luciferase reporter, luminescence. inhibition, % at 6.75 µM. P51843. 0.99% of 340,000 active;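 active = inhibition above the mean over all tested compounds plus 3 SD, cut at about 4.2% in these data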;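 note: inhibition shows as a rise in luminescence from relieved DAX1 repression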
NR2E3 ag-2: activates human photoreceptor nuclear receptor NR2E3; GST-NR2E3/biotin-RetCOR TR-FRET, 1536-well; 0.12% of 320,000 active; inhibition of corepressor binding, % at 4.78 µM;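 active = percent inhibition above the cutoff of mean plus 3 SD of all tested compounds, set per screening campaign, cut at about 20% in these data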
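System: GST-NR2E3 and biotin-RetCOR proteins; probe or stimulus: 7 nM biotin-RetCOR; doses: compound at 4.8 µM, single dose; schedule: Compound–protein incubation for 5 h at 4 °C; detection: time-resolved FRET; read-out: percent inhibition; controls: biotin wells as high control, 0.6% DMSO wells as low control; format: 1536-well plates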
NR2E3 ag confirm: confirmation of human NR2E3 agonists; CHO-S mammalian two-hybrid NR2E3-NCOR, luciferase luminescence; inhibition, % at 3.98 µM; shares compounds with NR2E3 ag-1; 51% of 2,300 active;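 active = average inhibition above a cutoff equal to the mean inhibition of all tested compounds plus one SD, cut at about 70% in these data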
GAL4-VP16 luc: counter-screen for NR2E3 agonists: GAL4-VP16 reporter inhibitors. shares compounds with NR2E3 ag-1. CHO-S GAL4-VP16 luciferase reporter, luminescence. inhibition, % at 3.98 µM. 29% of 2,300 active. AID 624379;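 active = mean inhibition above a cutoff equal to the average over all tested compounds plus one standard deviation, cut at about 70% in these data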;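 note: luciferase from a UAS reporter driven by GAL4-VP16 transactivation; higher means less reporter light so more repression of VP16 activity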
DAX1 conf: confirmation of human DAX1 (NR0B1) inhibitors; HEK293T StAR-promoter luciferase reporter, SF-1/DAX-1 repression; 87% of 2,400 active; shares compounds with DAX1 inh-1; inhibition, % at 6.8 µM;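 active = inhibition above the average of every tested compound plus 3 SD, cut at about 3.8% in these data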;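 note: active compounds raise luminescence by relieving repression of the StAR reporter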
SF1 mutant ctr: counter-screen for DAX1 inhibitors: nonselective inhibitors with SF-1 AF2 mutant; HEK293 StAR-luciferase, luminescence; inhibition, % at 6.8 µM; 78% of 2,400 active; shares compounds with DAX1 inh-1;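 active = inhibition above the mean of all tested compounds plus 3 SD, cut at about 3% in these data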
SMARCA2 conf: SMARCA2 activation, confirmation screen. MG213 cells, MMTV-luciferase with dexamethasone, luminescence, overnight; MG213 cells expressing E1A, Rb sequestered; DMSO wells 0%, reference activator 100%. shares compounds with SMARCA2 activ. activation, % at 9.1 µM. 30% of 3,500 active;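 active = activation above its plate's cutoff, the mean activation of tested wells plus 3 SD, cut at about 7.9% in these data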
GAL4-VP16 Luc: GAL4-VP16 reporter activation counter-screen; 41% of 3,500 active; AID 686939; HEK293 GAL4-VP16 pG5luc reporter, luciferase luminescence; scaled: DMSO wells 0%, SAHA wells 100%; activation, % at 9.1 µM; shares compounds with SMARCA2 activ;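 active = activation above the solvent-only control well mean plus 3 SD, averaged across control plates, cut at about 5.2% in these data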
Each line names hits and unclear results; the compound was inactive in the other large screens (follow-up assays come after a bar, where shown). Sampled rows, rich in hits. Any-hit rate of the full collection: about 3.2%.

C[C@@H]1[C@@H](O)C[C@@]2(C[C@H](O)c3ccccc3O2)O[C@H]1c1ccccc1	none (no result: NR2E3 ag-1, GASC-1 inh, DAX1 inh-2, NR2E3 ag-2)
COC(=O)c1c(C)oc2ccc(N(C(=O)c3ccncc3)S(=O)(=O)c3ccc(C)cc3C)cc12	NR2E3 ag-1 91 | NR2E3 ag confirm 93 | GAL4-VP16 luc inactive
COc1cc(/C=C2\CC/C(=C\c3cc(OC)c(O)c(OC)c3)C2=O)cc(OC)c1O	NR2E3 ag-1 77, SMARCA2 activ 11 | NR2E3 ag confirm 96 | GAL4-VP16 luc inactive | SMARCA2 conf 34 | GAL4-VP16 Luc inactive
COc1cccc(N2CCN(C(=O)c3ccc(CS(=O)c4ccccc4Cl)o3)CC2)c1 (stereo not given)	DAX1 inh-1 11 | NR2E3 ag confirm inactive | GAL4-VP16 luc inactive | DAX1 conf 14 | SF1 mutant ctr inactive
O=C1NC[C@@H](c2ccccc2)OC(=O)[C@H](Cc2ccc(F)cc2)C/C=C\C[C@H]1CC(=O)N(CCO)Cc1ccccc1	none (no result: NR2E3 ag-2)
COc1ccc(C(O)c2ncc(C(F)(F)F)cc2Cl)cc1 (stereo not given)	none
O=C(CC(Nc1ccc(Cl)cc1Cl)C(=O)O)c1ccccc1 (stereo not given)	none | NR2E3 ag confirm inactive | GAL4-VP16 luc inactive
Cc1ccccc1Oc1cc(-n2ncc(Cl)c(Cl)c2=O)ncn1	SMARCA2 activ 11 | NR2E3 ag confirm inactive | GAL4-VP16 luc inactive | SMARCA2 conf inactive | GAL4-VP16 Luc inactive
COc1cccc(N2CCN(c3nc(-c4ccccc4C)cc(=O)[nH]3)CC2)c1	NR2E3 ag-1 93, SMARCA2 activ 13 (no result: NR2E3 ag-2) | NR2E3 ag confirm 98 | GAL4-VP16 luc inactive | SMARCA2 conf 36 | GAL4-VP16 Luc inactive
C/C(=N\NC(=O)c1cc(-c2ccccc2)nc2ccccc12)c1ccc(Cl)cc1	none (no result: NR2E3 ag-1, GASC-1 inh, DAX1 inh-2, NR2E3 ag-2)
CCOc1cnn(-c2cc(Oc3ccc(C)cc3)ncn2)c(=O)c1Cl	none
Cc1cccc(C)c1NS(=O)(=O)c1cc2c3c(c1)CCN3C(=O)CC2	none
Cc1ccc(SC[C@H](CC(C)C)N2CCN(C)CCC2=O)cc1	none (no result: NR2E3 ag-2)
Cc1ccc(S(=O)(=O)Nc2ccccc2NS(=O)(=O)c2ccc(C)cc2)cc1	none (no result: GASC-1 inh, DAX1 inh-2, NR2E3 ag-2) | NR2E3 ag confirm inactive | GAL4-VP16 luc inactive
COc1ccc(S[C@]2(C(=O)N(C)C)CC(=O)N(C(=O)Nc3ccc(C)c(Cl)c3)[C@@H]2c2ccc(OC)cc2)cc1	none (no result: NR2E3 ag-1, GASC-1 inh, DAX1 inh-2, NR2E3 ag-2)
COc1ccccc1-n1c(N)c(C(N)=O)sc1=S	none
Cc1ccc(NC(=O)CNC(=O)c2cccc(C)c2)nc1	SMARCA2 activ 8.4 | NR2E3 ag confirm 75 | GAL4-VP16 luc inactive | SMARCA2 conf inactive | GAL4-VP16 Luc inactive
COc1ccc(OC)c(NC(=O)c2nnn(Cc3ccccc3C)c2N)c1	none | NR2E3 ag confirm 80 | GAL4-VP16 luc inactive
O=C1Cc2c([nH]c3ccc([N+](=O)[O-])cc23)-c2ccccc2N1	NR2E3 ag-1 85, SMARCA2 activ 13 (no result: GASC-1 inh, NR2E3 ag-2) | NR2E3 ag confirm 97 | GAL4-VP16 luc 71 | SMARCA2 conf 11 | GAL4-VP16 Luc inactive
O=S(=O)(Nc1ccc(Cl)cc1NS(=O)(=O)c1ccccc1)c1ccccc1	NR2E3 ag-1 82 (no result: GASC-1 inh, NR2E3 ag-2) | NR2E3 ag confirm 95 | GAL4-VP16 luc inactive
